In brackets after ≈: the same amount, converted by molar mass. Activity calls are given as the source filed them. The calls are words filed in the database; no cut-off is given here.
Columns and labels:
[1] = test system: Mycolicibacterium smegmatis; assay: Antimycobacterial activity against Mycobacterium smegmatis MC2 155 ATCC 14468 after 32 hrs by broth microdilution method; format: functional
How it was run: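 M. smegmatis MC² 155 grown overnight to mid-log in Middlebrook 7H9 (0.2% glycerol, 0.1% Tween-80, 10% ADS) at 37 °C, subcultured to OD600 ≈0.3, then diluted 1:1000 into 96-well plates. Final compound levels were […]. Incubated 32 h at 37 °C, turbidity read at OD600, triplicates. GI50 was derived from % growth inhibition. INH/rifampicin positive controls, DMSO and medium-only controls.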

DU-145 = assay: Cytotoxicity against human DU145 cells after 48 hrs by MTT assay; format: functional, cell-based
How it was run: (§1)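 Cells taken from T75 flasks/90 mm dishes when sub-confluent, trypsinized and seeded at 5000–10000 cells/well according to doubling time. Test compounds added after 18 h at four concentrations, in triplicate wells. Incubation 48 h, then MTT (5 mg/mL) for 60 min at 37 °C and the bound dye solubilized. Percent growth taken against control wells. IC50 read from dose-response curves; three independent experiments, mean ± SD.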

HEK293 = assay: Cytotoxicity against HEK293 cells after 48 hrs by MTT assay; format: cell-based, Homo sapiens; how it was run: as §1
A549 = assay: Cytotoxicity against human A549 cells after 48 hrs by MTT assay; format: functional, cell-based; how it was run: as §1
HeLa [2] = assay: Cytotoxicity against human HeLa cells after 48 hrs by MTT assay; format: functional, cell-based; how it was run: as §1
HeLa [3] = assay: Ratio of IC50 for HEK293 cells to IC50 for human HeLa cells
HeLa [4] = assay: Induction of apoptosis in human HeLa cells assessed as activation of caspase-9 using Ac-DEVD-AMC as substrate at 10 to 25 uM after 48 hrs by fluorescence assay relative to control; format: functional
HeLa [5] = assay: Induction of apoptosis in human HeLa cells assessed as activation of caspase-3 using Ac-DEVD-AMC as substrate at 10 to 25 uM after 48 hrs by fluorescence assay relative to control; format: functional
How it was run: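 HeLa cells treated 48 h with compound or DMSO, then lysed in 50 mM HEPES, 5 mM CHAPS, 5 mM DTT, pH 7.5. Lysate incubated with Ac-DEVD-AMC in 20 mM HEPES pH 7.5, 0.1% CHAPS, 2 mM EDTA, 5 mM DTT for 2 h at 37 °C. AMC read at ex/em 380/460 nm and normalized to Bradford protein. Activity expressed as treated relative to mock-treated. Doxorubicin used as positive control.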

[6] = Homo sapiens, A549, 48 h, read-out: IC50
[7] = Homo sapiens, DU-145, 48 h, read-out: IC50
[8] = Homo sapiens, HEK293, 48 h, read-out: IC50
[9] = Homo sapiens, HeLa, 48 h, read-out: IC50

| Compound | GI50 ([1]; MC2 155 ATCC 14468, 32 h) | IC50 (DU-145; du-145) | GI50 [1] | IC50 (HEK293; hek293) | IC50 (A549; [6]) | IC50 (HeLa [2]; hela) | IC50 (DU-145; [7]) | Ratio IC50 (HeLa [3]) | fold change (FC) (HeLa [4]) | fold change (FC) (HeLa [5]) | IC50 (HEK293; [8]) | IC50 (HeLa [2]; [9]) | IC50 (A549; a549) |
| --- | --- | --- | --- | --- | --- | --- | --- | --- | --- | --- | --- | --- | --- |
| NNC(=O)c1ccncc1 [ISONIAZID] | 7.94 µg/mL (≈ 57.9 µM) |  |  |  |  |  |  |  |  |  |  |  |  |
| O=C1C2=Cc3ccccc3OCC2=NN1c1cccc(Cl)c1 |  | Not Active | inactive | Not Active | 244 µM | Not Active |  |  |  |  |  |  |  |
| O=C1ON=C2COc3ccc(Br)cc3C=C12 | 28.5 µg/mL (≈ 102 µM) |  |  |  | 49.1 µM |  | 28.8 µM | 4 | 20 | <=40 | 48.2 µM | 10.1 µM |  |
| Cc1ccc(N2N=C3COc4ccccc4C=C3C2=O)cc1C | 19.4 µg/mL (≈ 63.6 µM) | Not Active |  | Not Active | 84.3 µM | Not Active |  |  |  |  |  |  |  |
| O=C1C2=Cc3cc(-c4ccccc4)ccc3OCC2=NN1c1ccc(Br)cc1 |  |  | inactive | Not Active | 118 µM | Not Active | 140 µM |  |  |  |  |  |  |
| CO[C@H]1/C=C/O[C@@]2(C)Oc3c(C)c(O)c4c(O)c(c(/C=N/N5CCN(C)CC5)c(O)c4c3C2=O)NC(=O)/C(C)=C\C=C\[C@H](C)[C@H](O)[C@@H](C)[C@@H](O)[C@@H](C)[C@H](OC(C)=O)[C@@H]1C [RIFAMPIN] | 1.04 µg/mL (≈ 1.26 µM) |  |  |  |  |  |  |  |  |  |  |  |  |
| Cc1ccc(N2N=C3COc4ccc(-c5ccccc5)cc4C=C3C2=O)cc1 | 34 µg/mL (≈ 92.8 µM) |  |  |  |  |  | 78.2 µM |  |  |  | 149 µM | 185 µM | Not Active |
| O=C1ON=C2COc3ccccc3C=C12 | 21.4 µg/mL (≈ 106 µM) |  |  | Not Active |  |  | 84.8 µM |  |  |  |  | 85 µM | Not Active |
| O=C1C2=Cc3ccccc3OCC2=NN1c1ccccc1 | 23.2 µg/mL (≈ 83.9 µM) | Not Active |  | Not Active |  | Not Active |  |  |  |  |  |  | Not Active |
| COc1ccc2c(c1)C=C1C(=O)N(c3ccc(C)cc3)N=C1CO2 |  |  | inactive |  | 199 µM |  | 117 µM |  |  |  | 138 µM | 129 µM |  |
| O=C1ON=C2COc3ccc(-c4ccccc4)cc3C=C12 | 9.1 µg/mL (≈ 32.8 µM) |  |  |  | 29.7 µM |  | 28.9 µM | 4 | 20 | <=40 | 39.2 µM | 9.03 µM |  |
| Cc1ccc(N2N=C3COc4ccc(Br)cc4C=C3C2=O)cc1 | 42.4 µg/mL (≈ 115 µM) | Not Active |  | Not Active | 163 µM | Not Active |  |  |  |  |  |  |  |
| Cc1ccccc1N1N=C2COc3ccccc3C=C2C1=O |  |  | inactive |  |  |  | 63.9 µM |  |  |  | 154 µM | 109 µM | Not Active |
| O=C1C2=Cc3ccccc3OCC2=NN1c1ccc(Br)cc1 |  |  | inactive | Not Active |  | Not Active | 117 µM |  |  |  |  |  | Not Active |
| O=C1C2=Cc3cc(Br)ccc3OCC2=NN1c1ccccc1 | 11.9 µg/mL (≈ 33.5 µM) |  |  | Not Active |  | Not Active | 123 µM |  |  |  |  |  | Not Active |
| O=C1C2=Cc3ccccc3OCC2=NN1c1ccc(Cl)cc1 |  |  | inactive | Not Active | 215 µM | Not Active | 89.4 µM |  |  |  |  |  |  |
| COc1cccc2c1C(=O)c1c(O)c3c(c(O)c1C2=O)C[C@@](O)(C(=O)CO)C[C@@H]3O[C@H]1C[C@H](N)[C@H](O)[C@H](C)O1 [DOXORUBICIN] |  |  |  |  | 7.47 µM |  | 8.19 µM |  |  |  | 7.41 µM | 6.94 µM |  |
| Cc1ccc(N2N=C3COc4ccccc4C=C3C2=O)cc1 | 49.3 µg/mL (≈ 170 µM) |  |  | Not Active |  | Not Active | 152 µM |  |  |  |  |  | Not Active |
| O=C1C2=Cc3cc(Br)ccc3OCC2=NN1c1ccc(Br)cc1 |  | Not Active | inactive | Not Active |  | Not Active |  |  |  |  |  |  | Not Active |
| Cc1cccc(N2N=C3COc4ccccc4C=C3C2=O)c1 |  | Not Active | inactive | Not Active |  | Not Active |  |  |  |  |  |  | Not Active |
| COc1ccc2c(c1)C=C1C(=O)N(c3ccccc3)N=C1CO2 | 15.7 µg/mL (≈ 51.1 µM) | Not Active |  | Not Active |  |  |  |  |  |  |  | 167 µM | Not Active |
| O=C1C2=Cc3cc(-c4ccccc4)ccc3OCC2=NN1c1ccccc1 |  | Not Active | inactive | Not Active | 117 µM | Not Active |  |  |  |  |  |  |  |
| COc1ccc(N2N=C3COc4ccccc4C=C3C2=O)cc1 |  |  | inactive | Not Active | 133 µM |  | 67.5 µM |  |  |  |  | 166 µM |  |
| O=C1C2=Cc3ccccc3OCC2=NN1c1ccc(F)cc1 | 38.7 µg/mL (≈ 132 µM) | Not Active |  | Not Active |  | Not Active |  |  |  |  |  |  | Not Active |
| COc1ccc2c(c1)C=C1C(=O)N(c3ccc(Br)cc3)N=C1CO2 |  | Not Active | inactive |  | 33.3 µM |  |  |  |  |  | 161 µM | 180 µM |  |
| O=C1C2=Cc3ccccc3OCC2=NN1c1cccc(F)c1 |  |  | inactive | Not Active | 179 µM |  | 97 µM |  |  |  |  | 190 µM |  |
| COc1ccc2c(c1)C=C1C(=O)ON=C1CO2 |  |  | inactive |  | 46.5 µM |  | 33.6 µM | 4 | 20 | <=40 | 47.7 µM | 10.1 µM |  |
